Data reported in publication PMC4495401 (Genes & Development, 2015).
Changes are numbered by the printed parent chain. Entries after “also recorded” stand apart in the source; their conditions may differ.

What was measured:
SIRT5 = settings: fluorogenic Fluor-de-Lys (FdL) peptide substrate; ref Gertz et al. 2012; cited from earlier work
p53-AMC peptide = assay: ITC, resveratrol to p53-AMC peptide; format: binding; settings: 25°C
[1] = target: SIRT1 NTD (isolated protein domain); assay: ITC, resveratrol to isolated SIRT1 NTD; format: binding, human; settings: 25°C
SIRT1 E230K mutant = target: T1, SIRT1 E230K mutant (Homo sapiens, UniProt Q96EB6, C253S/C268S/C501S/C502S/DEL513-640/E230K); assay: Enzyme-coupled deacetylation assay, SIRT1 E230K; format: biochemical; settings: p53-AMC 100 μM, 0.2 mM resveratrol, PBS pH 7.4, 37°C
T1 sequence (Q96EB6 with tags, fused parts or gaps E230K/C253S/C268S/C501S/C502S/DEL513-640 limits assumed): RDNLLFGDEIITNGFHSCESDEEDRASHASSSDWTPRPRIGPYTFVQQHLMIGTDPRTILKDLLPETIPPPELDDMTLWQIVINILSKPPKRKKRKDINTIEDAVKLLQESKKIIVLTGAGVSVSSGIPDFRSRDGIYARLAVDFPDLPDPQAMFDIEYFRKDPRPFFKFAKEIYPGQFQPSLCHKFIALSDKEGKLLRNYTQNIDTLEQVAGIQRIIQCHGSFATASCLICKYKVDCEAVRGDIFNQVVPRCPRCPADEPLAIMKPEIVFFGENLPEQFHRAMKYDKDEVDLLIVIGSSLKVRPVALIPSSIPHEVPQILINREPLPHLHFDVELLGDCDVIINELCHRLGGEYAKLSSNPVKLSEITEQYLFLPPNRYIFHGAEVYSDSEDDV
Method in brief: (§1)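 Mutants are made in the SIRT1-143CS background. Continuous coupled assay in PBS pH 7.4: 2 mM NAD, 100 μM p53-AMC, ±0.2 mM resveratrol, 0.2 mM NADH, 3.3 mM α-ketoglutarate, 1 μM PncA, 3 U glutamate dehydrogenase, 1 mM DTT, 2% DMSO. Pre-equilibrated 5–10 min at 37°C without NAD, then started with NAD. A340 followed 15 min, minus no-NAD background. Rate taken from the linear portion, three repeats.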

SIRT3 = settings: fluorogenic Fluor-de-Lys (FdL) peptide substrate; ref Gertz et al. 2012; cited from earlier work
SIRT1-143 = assay: Enzyme-coupled deacetylation assay, SIRT1-143; format: biochemical, human; settings: p53-AMC substrate, 0.5 mM resveratrol (Fig. 1B)
Method in brief: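 Purified tag-free SIRT1 fragments (his-sumo tag removed after Ni-IDA, then size exclusion) in the continuous nicotinamidase/glutamate dehydrogenase-coupled assay. NADH oxidation was read at 340 nm using an extinction coefficient of 6.22 mM−1 cm−1. Reactions at 37°C in PBS pH 7.4, started with NAD, with and without resveratrol. Background from no-NAD controls was subtracted.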

SIRT1 R446A mutant = target: T2, SIRT1 R446A mutant (Homo sapiens, UniProt Q96EB6, C253S/C268S/C501S/C502S/DEL513-640/R446A); assay: Enzyme-coupled deacetylation assay, SIRT1 R446A; format: biochemical; settings: p53-AMC 100 μM, 0.2 mM resveratrol, PBS pH 7.4, 37°C
T2 sequence (Q96EB6 with tags, fused parts or gaps C253S/C268S/R446A/C501S/C502S/DEL513-640 limits assumed): T1 sequence (Q96EB6 with tags, fused parts or gaps E230K/C253S/C268S/C501S/C502S/DEL513-640 limits assumed) with K88E, R304A
Method in brief: as §1

SIRT1 E230A mutant = target: T3, SIRT1 E230A mutant (Homo sapiens, UniProt Q96EB6, C253S/C268S/C501S/C502S/DEL513-640/E230A); assay: Enzyme-coupled deacetylation assay, SIRT1 E230A; format: biochemical; settings: p53-AMC 100 μM, 0.2 mM resveratrol, PBS pH 7.4, 37°C
T3 sequence (Q96EB6 with tags, fused parts or gaps E230A/C253S/C268S/C501S/C502S/DEL513-640 limits assumed): T1 sequence (Q96EB6 with tags, fused parts or gaps E230K/C253S/C268S/C501S/C502S/DEL513-640 limits assumed) with K88A
Method in brief: as §1

SIRT1-143CS = target: T4, SIRT1-143CS (Homo sapiens, UniProt Q96EB6, C253S/C268S/C501S/C502S/DEL513-640); format: biochemical; settings: 0.2 mM resveratrol, PBS pH 7.4, 37°C
T4 sequence (Q96EB6 with tags, fused parts or gaps C253S/C268S/C501S/C502S/DEL513-640 limits assumed): T1 sequence (Q96EB6 with tags, fused parts or gaps E230K/C253S/C268S/C501S/C502S/DEL513-640 limits assumed) with K88E

[2] = target: T5, SIRT1-143CS (C253S, C268S, C501S, C502S) (Homo sapiens, UniProt Q96EB6, C253S/C268S/C501S/C502S/DEL513-640); assay: ITC peptide binding, SIRT1-143CS; settings: 25°C, 0.5 mM resveratrol
T5 sequence (Q96EB6 with tags, fused parts or gaps C253S/C268S/C501S/C502S/DEL513-640 limits assumed): T1 sequence (Q96EB6 with tags, fused parts or gaps E230K/C253S/C268S/C501S/C502S/DEL513-640 limits assumed) with K88E
Method in brief: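 p53-AMC peptide ([acR]HK[Kac]-AMC) at 1.5 mM was titrated into 0.1 mM SIRT1 protein at 25°C with 600 rpm stirring. The run used 20 injections, a 0.5 μL first drop that was not used, 2 μL drops thereafter and 2 min intervals. Titrant and protein were both in 20 mM HEPES pH 7.5, 150 mM NaCl, 10% glycerol, with or without 0.5 mM resveratrol. Buffer-only titrant heat was subtracted, and KD came from a one-site fit.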

[3] = test system: fluorophore-attached p53 peptides; settings: ref Borra et al. 2005; Pacholec et al. 2010; cited from earlier work
SIRT1 Q222A/N226A mutant = target: T6, SIRT1 Q222A/N226A mutant (Homo sapiens, UniProt Q96EB6, C253S/C268S/C501S/C502S/DEL513-640/N226A/Q222A); assay: Enzyme-coupled deacetylation assay, SIRT1 Q222A/N226A; format: biochemical; settings: p53-AMC 100 μM, 0.2 mM resveratrol, PBS pH 7.4, 37°C
T6 sequence (Q96EB6 with tags, fused parts or gaps Q222A/N226A/C253S/C268S/C501S/C502S/DEL513-640 limits assumed): T1 sequence (Q96EB6 with tags, fused parts or gaps E230K/C253S/C268S/C501S/C502S/DEL513-640 limits assumed) with Q80A, N84A, K88E
Method in brief: as §1

For `Oc1ccc(/C=C/c2cc(O)cc(O)c2)cc1` [resveratrol], the “effect on SIRT5 activity” value (SIRT5) is listed as “stimulate the activity of SIRT5”, the “binding affinity between resveratrol and the p53-AMC peptide” value (p53-AMC peptide) is listed as “too weak to be reliably quantitated” and the “binding affinity between resveratrol and the SIRT1 NTD” value [1] is listed as “too weak to be reliably quantitated”. For the same compound, the “stimulatory effect of resveratrol” value (SIRT1 E230K mutant) was “significantly reduced the stimulatory effect of resveratrol”, the “effect on SIRT3 activity” value (SIRT3) was “inhibit SIRT3” and the “stimulation of deacetylase activity by resveratrol” value (SIRT1-143) was “stimulated by resveratrol in a manner similar to that of the full-length protein”. For the same compound, the “level of resveratrol stimulation” value (SIRT1 R446A mutant) was “level of resveratrol stimulation similar to that of the E230K mutant”, the “stimulatory effect of resveratrol” value (SIRT1 E230A mutant) was “significantly reduced the stimulatory effect of resveratrol” and the “effect of resveratrol on Km for the p53-AMC peptide” value (SIRT1-143CS) was “significantly lowered the Km value for the p53-AMC peptide; also recorded: lowered the Km value of the fluorogenic peptide”. The “effect of resveratrol on Km for PGC-1α and FOXO3a peptides” value (SIRT1-143CS; native peptides without fluorophore) was “less pronounced”, the “effect of resveratrol on binding between SIRT1 and the p53-AMC peptide” value [2] was “increased the binding between SIRT1 and the p53-AMC peptide” and the “interaction with fluorophore-attached p53 peptides” value [3] was “weakly”. The “response to the addition of resveratrol” value (SIRT1 Q222A/N226A mutant) was “conspicuous level of reduction in response to the addition of resveratrol”.
